Test system: MS2 coat protein
Test: apparent Kd, MS2 coat protein; higher = weaker binding; RNA-MaP array; FMN 200 µM where present
Summary of the method: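 The apparent Kd is reported as the median of filtered per-cluster binding-curve fits. To get these curves, designs transcribed by stalled E. coli RNA polymerase on Illumina sequencing-chip clusters were titrated with SNAP-549-labelled MS2 coat protein from 0.7 or 1.5 nM, doubling to 3 µM. Titrations were run without and then with constant ligand in 100 mM Tris-HCl pH 7.5, 80 mM KCl, 4 mM MgCl2, BSA, DTT, yeast tRNA and Tween-20, and green signal was normalised to red-channel RNA signal and control-cluster median Fmax.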

[1] = designed as: ON switch for flavin mononucleotide, no ligand
[2] = ligand present: flavin mononucleotide, designed as: ON switch for flavin mononucleotide
[3] = designed as: OFF switch for flavin mononucleotide, no ligand
[4] = ligand present: flavin mononucleotide, designed as: OFF switch for flavin mononucleotide

| Sequence | apparent Kd [1] [nM] | apparent Kd [2] [nM] | apparent Kd [3] [nM] | apparent Kd [4] [nM] |
| --- | --- | --- | --- | --- |
| AGAUACAACCAGAAGGACAUGAGGAUCACCCAUGUAGGAUAUGGGUUACACGUUCCUGUGAAUUGUAACGACGCUACGUAGAGU | 178 | 15 | – | – |
| AGAUAUGAUGCAGGAUAUCUAUCUUGAAUGAGGAGAGAAGGGCAAGCAGAGACAUAAGCCUUAUUACAUGAGGAUCACCCAUGU | – | – | 10.2 | 7.9 |
| AGAUCACAUGAGGAUCACCCAUGUCAGGAUAUCGACUGAACAGCUUCGGCUGUUCAGUCGAGAAGGGACAAUUA | – | – | 279 | 860 |
| AGAUCUAGGACAGGAUAUACUGAUGGCUUCAUCGAAGAUGAAGCCAUCACAUGAGGAUCACCCAUGUAGAAGGGUCCUAGAUCA | – | – | 14.5 | 14.9 |
| AGAUGACAAAGUCAUCUCGCGCAGACAUGAGGAUCACCCAUGUAGGAUAUAUUACUCAAAGAGUAAUAGAAGGACAUGUGUCUU | – | – | 33.5 | 91.7 |
| AGAUGACAAAGUCAUCUCUGACAGACAUGAGGAUCACCCAUGUAGGAUAUACUACUCAAAGAGUAGUAGAAGGACAUGUGUCUU | – | – | 33 | 95.7 |
| AGAUGACAAGGAUAUACUCGGGAUGCUAGUCGCGAAGAAGCACAUGAGGAUCACCCAUGUAGAAGGUGUAAGAA | – | – | 122 | 128 |
| AGAUGGCGAGGAUAUACAUGAGGAUCACCCAUGUGAAGAAGAAUAGUGAGGAAGAAAAGUAGAAGGCGCUGUCA | – | – | 53.6 | 180 |
| AGAUUCAUGGCCCGUUUGGGCUCACAUGAGGAUCACCCAUGUGAGGAUAUGACGUACCUGACUCGUCAGAAGGCGCAUGCGAAA | – | – | 7.48 | 15.7 |
| AGCAAGUCAGGAUAUGCGAAGUCAGGACACACACUGACGAAGCAGAAGGGACAUGAGGAUCACCCAUGUAAGCA | – | – | 29.1 | 42.9 |
| AGCAGGUGAGGAUAUCGAUUAAGAUUAACAUUAUUAUUAAACGAGAAGGCACAUGAGGAUCACCCAUGUAAGGA | – | – | 29.9 | 41.3 |
| AGCAUGCAGUAGGAUAUCGAUCCGCAAUAUGAACGAGAAGGACUGACAUGAGGAUCACCCAUGUGCGUCCUAGG | – | – | 16.5 | 19.7 |
| AGCAUGCUUGGGUAACCUGGCACAUGAGGAUCACCCAUGUGACAGGAUAUCGACGUAGAUGACGACGAGAAGGGUCUGAUGGGU | – | – | 7.61 | 12.3 |
| AGCAUGUGAGGAUAUGCGGACUCCGGUAAAGCUGGAGUCCAGUAGAAGGCACAUGAGGAUCACCCAUGUGAUAA | – | – | 85.6 | 106 |
| AGCCUACAUGAGGAUCACCCAUGUCAGGAUAUCUCGCGACAUGUCAAGUUCACGUUGCAGAGAAGGGACUCGGG | – | – | 56.6 | 63.6 |
| AGCCUUAGAGGAUAUACAUGAUCCUCCAUCGCGAAAGGGCUACAUGAGGAUCACCCAUGUAGAAGGCUGAGGGA | – | – | 20.1 | 33.6 |
| AGCGAGAUAGGCGAGGAUAUGCUUUUUUGCACAUGAGGAUCACCCAUGUCUUUGUUUUUUGUUUUGCAGAAGGCGCAUUCUCUUU | 18.9 | 41.2 | – | – |
| AGCGAGCUAGGAUAUACAUGAGGAUCACCCAUGUCUUUUUAGUACUACGGUGGAAGAUGUAGAAGGAGUGAGAA | – | – | 95.1 | 68.3 |
| AGCGGAUUGUAGAAGGGUGACAUGAGGAUCACCCAUGUUCAAAUGCGAUUUUCGGUAAUUGAUCCACAGGAUAUACUGUCCGAG | 976 | 427 | – | – |
| AGCGGCGCAGACCACCGCAAAACCAGAAGGACAUGAGGAUCACCCAUGUAACAAAACAGGGCAAUGUAGGAUAUGGCAAACCCA | – | – | 11.1 | 12.6 |
| AGCGUGUAAGGAUAUACGUCGGAUAGCGAAUGCUGUCCCUAGUAGAAGGUACAUGAGGAUCACCCAUGUGUCCA | – | – | 23.3 | 70.1 |
| AGCUACGUUUCGUAGCAGCUAGGUGAGGAUAUCCACUCGACAUGAGGAUCACCCAUGUAAACAUGGGAGAAGGCGCCUAGAAAG | 84.9 | 10.6 | – | – |
| AGCUACGUUUCGUAGCAGUGUCAUCGAGAAGGCCCUUACAUGACAACAUGAGGAUCACCCAUGUGGGAGGAUAUCGAUGAUACA | 11.4 | 8.98 | – | – |
